In brackets after ≈: the same amount, converted by molar mass. Activity calls are given as the source filed them. The calls are words filed in the database; no cut-off is given here.
Key:
[1] = system: Escherichia coli; assay: Antibacterial activity against Escherichia coli AS19 in presence of 360 nm light; assay type: functional, organism-based
[2] = system: Escherichia coli; assay: Antibacterial activity against Escherichia coli AS19 at 10 ug/ml after 3 days in presence of M9 buffer; assay type: functional, organism-based
Outline: (§1)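 Overnight LB culture of AS19 (pBRF14C) diluted to 10⁵-10⁶ cells/mL in M9 buffer (NH4Cl, Na2HPO4, KH2PO4); tryptanthrins at final 0.05-10 μg/mL (0.2-40 μM), 37 °C up to 72 h. Samples at ~12 h intervals plated on LB + ampicillin, counted after 24 h; surviving fraction relative to untreated M9 cells; duplicate samples, 4-8 repetitions.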

[3] = system: Escherichia coli; assay: Antibacterial activity against Escherichia coli AS19 at 0.6 to 2 ug/ml; assay type: functional, organism-based
[4] = system: Escherichia coli; assay: Antibacterial activity against Escherichia coli AS19 after 4 hrs; assay type: functional; conditions: AS19, 4 h
[5] = system: Escherichia coli; assay: Antibacterial activity against Escherichia coli AS19 assessed as growth inhibition at 10 ug/ml after 4 hrs; assay type: functional, organism-based
[6] = system: Escherichia coli; assay: Antibacterial activity against Escherichia coli AS19 at 0.4 ug/ml after 3 days in presence of M9 buffer; assay type: functional, organism-based; outline: as §1
[7] = target: T1, DNA topoisomerase 1 (Homo sapiens) (UniProt P11387); assay: Inhibition of human topoisomerase 1-mediated relaxation of circular DNA at 100 ug/ml
T1 sequence (whole entry): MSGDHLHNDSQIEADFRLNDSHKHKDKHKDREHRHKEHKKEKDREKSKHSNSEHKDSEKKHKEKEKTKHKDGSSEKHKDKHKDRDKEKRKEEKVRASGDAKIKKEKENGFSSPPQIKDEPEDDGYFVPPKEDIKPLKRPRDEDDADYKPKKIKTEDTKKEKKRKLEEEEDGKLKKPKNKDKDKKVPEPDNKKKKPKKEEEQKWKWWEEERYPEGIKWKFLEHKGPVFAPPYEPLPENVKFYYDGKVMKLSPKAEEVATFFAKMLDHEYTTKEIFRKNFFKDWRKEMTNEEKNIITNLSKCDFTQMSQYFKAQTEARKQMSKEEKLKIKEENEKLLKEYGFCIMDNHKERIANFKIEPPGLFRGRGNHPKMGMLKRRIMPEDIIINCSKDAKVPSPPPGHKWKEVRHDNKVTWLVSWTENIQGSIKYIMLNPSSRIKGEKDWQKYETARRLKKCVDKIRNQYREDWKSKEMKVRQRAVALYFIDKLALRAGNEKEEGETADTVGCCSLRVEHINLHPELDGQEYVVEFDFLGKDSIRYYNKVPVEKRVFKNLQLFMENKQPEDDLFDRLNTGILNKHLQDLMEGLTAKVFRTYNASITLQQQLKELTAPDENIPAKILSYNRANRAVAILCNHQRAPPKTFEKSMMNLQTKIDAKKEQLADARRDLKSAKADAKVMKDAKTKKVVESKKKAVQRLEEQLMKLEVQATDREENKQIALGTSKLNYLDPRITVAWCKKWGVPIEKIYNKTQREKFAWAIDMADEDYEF
Outline: (§2)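 Relaxation assay: 0.25 μg pGEM-3Z (2743 bp, CsCl-purified) with 1 U human topoisomerase I in 10 mM Tris pH 7.9, 150 mM NaCl, 0.1 mM spermidine, 5% glycerol, tryptanthrin 10-100 μg/mL, 2 h 37 °C (or pre-relaxed 1 h, then drug 1-2 h). Stopped with sarkosyl; 1.5% agarose ± 2 μg/mL chloroquine, 50 V 3-4 h, ethidium stain; drugs bound = (Ldrug−Lo)×360°/28°.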

[8] = system: Escherichia coli; assay: Mutagenic activity in Escherichia coli assessed as induction of frame shift mutation
[9] = system: Escherichia coli; assay: Antibacterial activity against Escherichia coli AS19 at 0.5 to 10 ug/ml after 3 days in presence of M9 buffer; assay type: functional, organism-based; conditions: 0.05 to 10 ug/ml, in the assay text read “0.05 to 10 ug/ml” for “0.5 to 10 ug/ml”; outline: as §1
[10] = target: T1, DNA topoisomerase 1 (Homo sapiens); assay: Inhibition of human topoisomerase 1-mediated relaxation of circular DNA; outline: as §2
[11] = system: Escherichia coli; assay: Antibacterial activity against Escherichia coli AS19 at 0.01 ug/ml; assay type: functional, organism-based
[12] = system: Escherichia coli; assay: Antibacterial activity against Escherichia coli AS19 at 0.1 ug/ml; assay type: functional, organism-based
[13] = system: Escherichia coli; assay: Antibacterial activity against Escherichia coli AS19 at 2.5 to 20 ug/ml after 4 hrs; assay type: functional, organism-based
[14] = system: Escherichia coli; assay: Antibacterial activity against Escherichia coli AS19 at 1 ug/ml after 4 hrs; assay type: functional, organism-based
[15] = system: Escherichia coli; assay: Antibacterial activity against Escherichia coli AS19 assessed as cell viability at 10 ug/ml after 20 to 24 hrs; assay type: functional
Outline: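 LB growth assay with AS19 (pBRF14C) at 37 °C with shaking; after 20-24 h exposure, dilutions in M9 buffer plated (200-400 cells) on LB + 30 μg/mL ampicillin, colonies counted after 24 h at 37 °C; viability = treated cells/mL divided by untreated cells/mL.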

| SMILES | Activity [1] | Activity [2] | GI50 [4] [µg/mL] | growth inhibition (GI) [5] | further results |
| --- | --- | --- | --- | --- | --- |
| O=c1c2ccccc2nc2n1-c1ccc(F)cc1/C2=N\O | inactive | Active |  |  |  |
| O=C1c2ccccc2-n2c1nc1nccnc1c2=O | Active | Active | 1.5 (≈ 5.99 µM) | Active | Activity [3]: Active |
| O=Nc1c2ccccc2n2c(O)c3ccccc3nc12 | inactive |  |  |  |  |
| O=C1c2cc(F)ccc2-n2c1nc1ccccc1c2=O |  |  |  |  | Activity [6]: Active |
| O=C1c2cc([N+](=O)[O-])ccc2-n2c1nc1ccccc1c2=O |  |  | 0.6 (≈ 2.05 µM) | Active | inhibition [7]: inactive |
| O=C1c2ccccc2-n2c1nc1ncccc1c2=O |  | Active | 1.3 (≈ 5.22 µM) | Active | fold change (FC) [8]: 22; Activity [9]: Active; inhibition [10]: inactive |
| O=C1c2cc(F)ccc2-n2c1nc1ncccc1c2=O |  | Active | 0.6 (≈ 2.25 µM) | Active | fold change (FC) [8]: 4; Activity [11]: inactive; Activity [12]: inactive; Activity [13]: Active; Activity [14]: Active; Activity [15]: 15% |
| O=C1c2ccccc2-n2c1nc1ccccc1c2=O [TRYPTANTHRIN] |  |  | 2.25 (≈ 9.06 µM) | Active |  |
| O=c1c2cccnc2nc2n1-c1ccccc1/C2=N\O | inactive |  |  |  |  |
| O=C1c2cc(Br)ccc2-n2c1nc1ccccc1c2=O |  |  |  |  | Activity [6]: Active |

— ChEMBL document CHEMBL1158534, “Antimicrobial activity of tryptanthrins in Escherichia coli” (J Med Chem, 2010)
